# Compound activity (PubChem BioAssay)
# UBC9 SUMO inh – inhibitors of human SUMOylation (UBC9). inhibition, % at 35 µM. AID 2006. hit rate 0.36% among 290,000. HTRF SUMOylation assay, SAE1/SAE2 + UBC9, in vitro. P63279; in the data active = inhibition above about 50%, passing the limit was not always enough
# Target sequence (P63279 whole entry, looked up): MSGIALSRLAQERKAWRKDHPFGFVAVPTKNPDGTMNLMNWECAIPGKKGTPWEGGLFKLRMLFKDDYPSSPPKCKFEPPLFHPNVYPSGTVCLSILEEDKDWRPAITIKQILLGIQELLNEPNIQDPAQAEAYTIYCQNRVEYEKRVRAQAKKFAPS
# NS3 helicase inh – blocks Hepatitis C virus NS3 helicase unwinding | NS3 helicase DNA unwinding, Cy5 molecular beacon fluorescence | inhibition, % at 10.9 µM | hit rate 0.56% among 290,000 | AID 1800;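 active = inhibition above the mean of all tested compounds plus 3 SD, set per campaign, cut at about 35% in these data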;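 note: 0% = DMSO wells and 100% = thioflavine S control wells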
#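 System: HCV NS3 helicase fragment; control set: DMSO and thioflavine S; technique: Cy5 fluorescence at 0 and 60 min, beacon hairpin quenching; reagent: beacon DNA duplex substrate plus ATP; replicates: singlicate; schedule: 1 h reaction at 25 °C, ATP-initiated; medium: MOPS buffer pH 6.5 with MgCl2, DTT, Tween20, BSA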
# ZTA counter – blocks Epstein-Barr virus ZTA, an EBNA-1 counter-screen | ZTA-DNA binding, fluorescence polarization | hit rate 0.15% among 320,000 | AID 2234 | inhibition, % at 11 µM; in the data active = inhibition above about 33%
# Target sequence (P03206 whole entry, looked up): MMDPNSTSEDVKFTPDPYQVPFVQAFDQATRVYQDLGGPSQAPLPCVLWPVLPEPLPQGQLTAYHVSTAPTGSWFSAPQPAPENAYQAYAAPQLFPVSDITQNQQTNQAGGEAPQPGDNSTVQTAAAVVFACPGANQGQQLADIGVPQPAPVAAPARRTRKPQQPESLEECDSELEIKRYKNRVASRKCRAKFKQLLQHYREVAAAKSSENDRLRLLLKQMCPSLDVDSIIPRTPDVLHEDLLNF
# EBNA-1 inh – blocks EBNA-1 binding to DNA | EBNA-1 DNA binding, fluorescence polarization | inhibition, % at 14.8 µM | hit rate 0.34% among 300,000 | AID 1950; in the data active = inhibition above about 28%
# core dimer inh – blocks dimerization of HCV core protein; TR-FRET GST/Flag-core106 dimerization, 1536-well; inhibition, % at 5 µM; hit rate 0.33% among 300,000; AID 1899;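 active = inhibition above the mean of all tested compounds plus 3 SD, set per screening campaign, cut at about 45% in these data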
#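 Material: GST/Flag-tagged HCV core106 proteins. Incubation: 4 h, 22.5 °C incubation. Read-out basis: inhibition (%) from 671 over 617 nm ratio. Measured by: TR-FRET, excitation 340 nm, emission 617 and 671 nm.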
# NS3 helicase cf – confirmation of Hepatitis C virus NS3 helicase inhibitors. AID 1943. shares compounds with NS3 helicase inh. NS3 helicase DNA unwinding, Cy5 molecular beacon fluorescence. hit rate 31% among 1,600. inhibition, % at 10.9 µM;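 active = inhibition above the mean of all tested compounds plus 3 SD, cutoff set per campaign, cut at about 36% in these data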
# FID counter trip – displaces DNA intercalator in HCV helicase counter-screen; inhibition, % at 7.9 µM; shares compounds with NS3 helicase inh; DNA fluorescent intercalator displacement, fluorescence; hit rate 4% among 1,600; AID 1945; in the data active = inhibition above about 37%;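 note: 0% = vehicle and 100% = reference compound; higher means more displacement of ethidium bromide from the DNA hairpin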
# FID counter DR – counter-screen for HCV NS3 helicase inhibitors: DNA intercalator displacement dose response | shares compounds with NS3 helicase inh | fluorescent intercalator displacement from DNA, fluorescence | 120 tested, under 10 active | IC50, µM | AID 2172; call rule not given here
# The depositor's hits bear a star; i = inactive; ? = inconclusive; . = no result given; + = active, no number; ! = not active in a repeat. A selection: hits, their analogues and other compounds. The true share with any hit is near 1.4%.
SMILES,UBC9 SUMO inh,NS3 helicase inh,ZTA counter,EBNA-1 inh,core dimer inh,NS3 helicase cf,FID counter trip,others
O=c1cc2oc3cc(O)c(O)cc3c(-c3ccccc3[N+](=O)[O-])c-2cc1O,?,64*,-2,3,-29,109*,31,FID counter DR=>79
COc1ccc(S(=O)(=O)Nc2ncccc2C)c2ccccc12,20,-10,-3,-3,2,.,.,
O=C(O)c1ccc(-n2cccc2/C=C2/NC(=O)N(c3cccc(Cl)c3)C2=O)cc1,42,41*,.,.,.,70*,-17,FID counter DR=>79
CCC1(c2ccccc2)NC(=O)N(CC(=O)NC2(C#N)CCCCC2)C1=O (stereo not drawn),.,.,-4,-14,-9,.,.,
Cc1cc(C)cc(-n2cccc2/C=C2/C(=N)N3C(=NC2=O)SN=C3S(C)(=O)=O)c1,37,5,3,19,28,.,.,
Nc1c(C(=O)Nc2ccccc2F)sc2nc(-c3ccco3)ccc12,57*,59*,-9,0,48*,74*,6,FID counter DR=>79
CCN(C(=O)CN1C(=O)S/C(=C\c2cccc(Cl)c2)C1=O)C1CCS(=O)(=O)C1 (stereo not drawn),3,-1,-34,-3,-9,.,.,
CCSc1ccccc1C(=O)Nc1ccc(S(=O)(=O)NC(C)=O)cc1,12,11,16,-5,-1,.,.,
CCOc1ccc(N2C(=O)C3Sc4[nH]c(=O)sc4C(/C=C/c4ccccc4)C3C2=O)cc1 (stereo not drawn),18,37*,5,1,33,62*,9,FID counter DR=>79
CC(C)c1ccc(/C=C/c2[nH]c(=O)[nH]c(=O)c2[N+](=O)[O-])cc1,8,56*,3,-8,6,53*,5,
O=S(=O)(Cc1ccco1)Cc1nc(-c2ccc(Cl)cc2)cs1,3,43*,-5,3,0,-14,-8,
COc1cccc(Cn2cc(C)cc(NC(=O)NCc3ccccc3)c2=O)c1,-8,40*,-19,-3,3,-3,-15,
COc1ccc(CCNC(=S)N2CCN(S(=O)(=O)c3ccccc3)CC2)cc1,.,.,-7,-7,1,.,.,
COc1ccc(CCN2CC(C(=O)NCC(=O)Nc3ccc(F)c(F)c3)CC2=O)cc1OC (stereo not drawn),.,.,3,-4,-2,.,.,
COc1ccc2c(c1O)C(=O)c1ccccc1C2=O,2,7,4,14,0,.,.,
O=C(O)c1cc(/C=C/C(=O)c2cc(F)ccc2O)c2c(c1)COCO2,14,49*,1,-2,5,52*,-16,
Cc1ccc(NC(=O)c2cc(NC(=O)c3ccccc3C(=O)O)ccc2N2CCCCC2)cc1,13,46*,-9,2,24,75*,-6,
CCC(=O)N1CCN(c2ccc(NC(=S)NC(=O)c3cc4ccccc4o3)cc2)CC1,-15,9,.,.,.,.,.,
C=CCn1c(SCCCCCC)nc(O)cc1=O,-5,14,6,7,0,.,.,
Oc1c(/C=C/C=C/C=Nc2ccccc2)sc(=S)n1Cc1ccccc1,29,44*,5,13,50*,65*,33,FID counter DR=i
CCOC(=O)Cc1csc(N/N=C/c2ccccc2)n1,-9,1,3,-6,-2,.,.,
CCCCCC(=O)Nc1ccc2oc(-c3cncc(Br)c3)nc2c1,20,11,15,1,-5,.,.,
O=C(Nc1ccccc1)c1cccc(N2C(=O)C3C4C=CC(C5CC45)C3C2=O)c1 (stereo not drawn),-1,-5,2,-6,0,.,.,
CN(C)c1ccc(N2CN=C3SCC(=O)N3C2)cc1,-40,59*,+,+,-38,-6,27,
CC1(C)C(=O)Nc2ccccc2N1C(=O)Cn1ncc(Cl)c(Cl)c1=O,13,47*,4,-2,24,2,7,
SMILES,UBC9 SUMO inh,NS3 helicase inh,ZTA counter,EBNA-1 inh,core dimer inh,NS3 helicase cf,FID counter trip,others
CCN1CCN(Cc2ccc(NC(=O)c3cc(NC(=O)c4ccno4)cc(OC)c3)cc2C(F)(F)F)CC1,8,.,1,11,-13,.,.,
COc1ccc2c(c1)NC(C)(C)C=C2C,14,-13,23,11,5,.,.,
S=c1[nH]nc(COc2ccc(Cl)cc2)n1Cc1ccco1,9,36*,-17,-6,-1,3,-24,
Cc1ccccc1NC1c2ccccc2C(=O)N1Cc1ccco1 (stereo not drawn),-6,41*,11,5,4,-1,-4,
CC(=O)C1=C(O)C(=O)N(Cc2ccccc2)C1c1ccc(Br)cc1 (stereo not drawn),10,41*,2,4,9,22,-9,
Cc1cc(=O)n2c(c1C#N)SC1CCCCC12O (stereo not drawn),2,55*,6,13,7,-12,0,
CC1CCC2(CC1)NC(=O)N(CC(=O)NCCc1ccc(F)cc1)C2=O (stereo not drawn),.,.,-6,.,.,.,.,
C(=C\c1ccccc1)/C=N/Nc1ccc2nncn2n1,-18,44*,-7,-4,-7,-14,-19,
Cc1ccc(S(=O)(=O)N(Cc2ccc(Cl)cc2)c2ccccc2C(=O)O)cc1,14,36*,-1,3,3,41*,-24,
O=C(N/N=C/c1cc(Br)c(Br)o1)c1ccc2c(c1)OCCO2,5,37*,11,4,8,1,4,
CC(=O)N(C)c1ccc(N=Cc2c(O)ccc3ccccc23)cc1,0,36*,-12,-8,-2,2,7,
CCCSc1nc(C)c(-c2csc(C(C#N)=C3CCCC3)n2)cc1C#N,28,52*,-9,1,61*,30,31,
Cn1cccc1CC(=O)NNC(=S)Nc1ccc(F)cc1,16,36*,-17,-8,-5,-17,1,
C#CCSC1=C(C#N)C(c2cccs2)C(C(=O)OCC)=C(C)N1 (stereo not drawn),19,46*,-2,-4,31,-6,-6,
N#Cc1ccc(Oc2ncccn2)cc1,.,.,4,2,-1,.,.,
O=C(O)c1[nH]c2ccccc2c1C(c1ccccc1)c1c(C(=O)O)[nH]c2ccccc12,5,-31,-3,0,4,.,.,
NNC(=O)c1ccc(CN2C(=O)c3cccc4cccc2c34)cc1,20,10,8,4,9,.,.,
COc1ccc2[nH]c3c(C)c4ccncc4c(C)c3c2c1,18,42*,20,-27,-30,112*,90*,
CN(C)CCNS(=O)(=O)c1ccc2c3c(cccc13)C(=O)N2,53*,6,-15,-3,-9,.,.,
